Assay results published in ChEMBL document CHEMBL1687900, “Potent farnesyltransferase inhibitors with 1,4-diazepane scaffolds as novel destabilizing microtubule agents in hormone-resistant prostate cancer” (J Med Chem, 2011).
Calls of active or inactive are those of the source. The rule behind the calls is not given here.

Assays:
[1] = Inhibition of FTase
Method in brief: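 Partially purified recombinant yeast FTase (2.2 mg/mL stock) and dansyl-GCVLS peptide (2 μM solution) were used with inhibitor in DMSO. Buffer was 50 mM Tris/HCl pH 7.5, 5.5 mM DTT, 10 mM MgCl2, 10 μM ZnCl2 and 0.08% CHAPS. Reaction was started with 10 μM FPP solution (1:10 addition). Fluorescence (ex 340 / em 486 nm) was followed 15 min at 30 °C. Values are the mean of three determinations.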

DU-145 [2] = assay: Anticancer activity against hormone-resistant human DU145 cells assessed as cell proliferation after 72 hrs by MTT assay; assay type: functional, cell-based; details: DU-145, 72 h
Method in brief: (§1)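 DU145 or PC3 cells (RPMI 1640, 10% FBS, 2 mM glutamine, 37 °C, 5% CO2) seeded at (1.6-1.8) 10^4 per well. After 72 h they were serum-deprived, and next day treated with various compound concentrations for 72 h. Viability was read by MTT (4 mg/mL, 4 h), SDS/HCl lysis and absorbance at 570 nm. Values come from at least three independent determinations.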

Liver microsomes = assay: Metabolic stability of the compound in human liver microsome assessed as compound remaining; assay type: ADME
Method in brief: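 Metabolic stability was tested in human liver microsomes, expressed as percentage of parent compound remaining at assay end.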

PC-3 [3] = assay: Anticancer activity against hormone-resistant human PC3 cells assessed as cell proliferation after 72 hrs by MTT assay; assay type: functional, cell-based; details: PC-3, 72 h; method in brief: as §1
[4] = Apparent permeability across human Caco2 cells; assay type: ADME, cell-based; details: Caco-2
PC-3 [5] = assay: Induction of disorganization of tubulin in human PC3 cells assessed as microtubule bundles at 21 uM by immunofluorescence microscopy; assay type: functional, cell-based
Method in brief: (§2)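 PC3 cells were grown on poly-D-lysine coverslips overnight, synchronized, then exposed 24 h to compound or DMSO. They were fixed in 4% paraformaldehyde, permeabilized with 0.5% Triton X-100, and blocked 45 min in 5% BSA. Staining used Alexa 488 anti-α-tubulin (1/100). Microtubule network was examined by fluorescence microscopy.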

DU-145 [6] = assay: Anticancer activity against hormone-resistant human DU145 cells assessed as cell proliferation at 100 uM after 72 hrs by MTT assay; assay type: functional; details: DU-145, 72 h
PC-3 [7] = assay: Anticancer activity against hormone-resistant human PC3 cells assessed as cell proliferation at 100 uM after 72 hrs by MTT assay; assay type: functional; details: PC-3, 72 h
DU-145 [8] = assay: Anticancer activity against human DU145 cells xenografted mouse assessed as suppression of tumor at 30 mg/kg; assay type: functional
PC-3 [9] = assay: Induction of disorganization of tubulin in human PC3 cells assessed as microtubule bundles at 75 uM after 24 hrs by immunofluorescence microscopy; assay type: functional, cell-based; method in brief: as §2
PC-3 [10] = assay: Anticancer activity against human PC3 cells xenografted mouse assessed as suppression of tumor at 30 mg/kg; assay type: functional
PC-3 [11] = assay: Induction of disorganization of tubulin in human PC3 cells assessed as decrease in microtubulin mass at 32 uM by immunofluorescence microscopy; assay type: functional, cell-based; method in brief: as §2
PC-3 [12] = assay: Induction of disorganization of tubulin in human PC3 cells assessed as microtubule bundles at 32 uM by immunofluorescence microscopy; assay type: functional, cell-based; method in brief: as §2
PC-3 [13] = assay: Induction of disorganization of tubulin in human PC3 cells assessed as decrease in microtubulin mass at 18 uM by immunofluorescence microscopy; assay type: functional, cell-based; method in brief: as §2
PC-3 [14] = assay: Induction of disorganization of tubulin in human PC3 cells assessed as microtubule bundles at 18 uM by immunofluorescence microscopy; assay type: functional, cell-based; method in brief: as §2

| Structure (SMILES) | IC50 [1] [µM] | IC50 (DU-145 [2]) [µM] | IC50 (PC-3 [3]) [µM] | inhibition at 100 µM (DU-145 [6]) [%] | inhibition at 100 µM (PC-3 [7]) [%] | also measured |
| --- | --- | --- | --- | --- | --- | --- |
| CC[C@H](C)[C@@H](CO[C@@H](Cc1ccccc1)C(=O)N[C@@H](CCS(C)(=O)=O)C(=O)OC(C)C)NC[C@@H](N)CS | 0.027 | 78 | 75 | – | – | inhibition in vivo at 30 mg/kg (DU-145 [8]): 85%; Activity (PC-3 [9]): Active; inhibition in vivo at 30 mg/kg (PC-3 [10]): 87% |
| N#Cc1ccc(Cn2cncc2CN2CCCN(C(=O)c3ccccc3F)CC2)cc1 | 0.14 | – | – | 7 | 2 | – |
| N#Cc1ccc(Cn2cncc2CN2CCCN(C(=O)c3ccsc3)CC2)cc1 | 0.042 | – | – | 3 | 4 | – |
| N#Cc1ccc(Cn2cncc2CN2CCCN(C(=O)Cc3cccc4ccccc34)CC2)cc1 | 0.013 | 93 | – | – | 40 | – |
| N#Cc1ccc(Cn2cncc2CN2CCCN(C(=O)c3ccncc3)CC2)cc1 | 0.142 | – | – | 6 | 12 | – |
| N#Cc1ccc(Cn2cncc2CN2CCCN(C(=O)c3ccc(F)cc3)CC2)cc1 | 0.069 | – | – | 27 | 40 | – |
| N#Cc1ccc(Cn2cncc2CN2CCCN(C(=O)c3ccccc3Br)CC2)cc1 | 0.064 | – | – | 17 | 15 | – |
| COc1cccc(C(=O)N2CCCN(Cc3cncn3Cc3ccc(C#N)cc3)CC2)c1OC | 0.043 | – | 80 | 44 | – | – |
| N#Cc1ccc(Cn2cncc2CN2CCC(c3ccccc3)N(C(=O)c3ccc(Cl)cc3Cl)CC2)cc1 (configuration not stated) | 0.382 | – | 76 | 31 | – | – |
| N#Cc1ccc(Cn2cncc2CN2CCCN(C(=O)c3ccc4ccccc4c3)CC2)cc1 | 0.035 | 52 | 47 | – | – | – |
| N#Cc1ccc(Cn2cncc2CN2CCCN(C(=O)c3ccc(-c4ccccc4)cc3)CC2)cc1 | 0.153 | 47 | 50 | – | – | – |
| CC(C)NCC(O)COc1cccc2ccccc12 (configuration not stated) [PROPRANOLOL] | – | – | – | – | – | Papp [4]: 41.1 ×10⁻⁶ cm/s |
| CC(C)CC(=O)N1CCCN(Cc2cncn2Cc2ccc(C#N)cc2)CC1 | 0.205 | – | – | 18 | 13 | – |
| N#Cc1ccc(Cn2cncc2CN2CCCN(C(=O)c3cccc4ccccc34)CC2)cc1 | 0.039 | 44 | 65 | – | – | – |
| N#Cc1ccc(Cn2cncc2CN2CCC(c3ccccc3)N(C(=O)c3ccccc3)CC2)cc1 (configuration not stated) | 0.079 | 75 | 80 | – | – | – |
| N#Cc1ccc(Cn2cncc2CN2CCC(c3ccccc3)N(C(=O)c3cccc4ccccc34)CC2)cc1 (configuration not stated) | 0.06 | 54 | 50 | – | – | – |
| CNC(=C[N+](=O)[O-])NCCSCc1ccc(CN(C)C)o1 [RANITIDINE] | – | – | – | – | – | Papp [4]: 0.7 ×10⁻⁶ cm/s |
| CC(CCc1ccccc1)NCC(O)c1ccc(O)c(C(N)=O)c1 (configuration not stated) [LABETALOL] | – | – | – | – | – | Papp [4]: 7.3 ×10⁻⁶ cm/s |
| N#Cc1ccc(Cn2cncc2CN2CCC(c3ccccc3)N(C(=O)c3ccccc3-c3ccccc3)CC2)cc1 (configuration not stated) | 0.057 | 47 | 50 | – | – | – |
| N#Cc1ccc(Cn2cncc2CN2CCC(c3ccccc3)N(C(=O)C3CCCCC3)CC2)cc1 (configuration not stated) | 0.503 | – | – | – | 5 | – |
| N#Cc1ccc(Cn2cncc2CN2CCCN(C(=O)c3ccc(Cl)cc3Cl)CC2)cc1 | 0.041 | 45 | 26 | – | – | – |
| N#Cc1ccc(Cn2cncc2CN2CCCN(C(=O)c3cccc(-c4ccccc4)c3)CC2)cc1 | 0.043 | 42 | 44 | – | – | – |

Now from value to molecule, other results behind:

| IC50 [1] [µM] | IC50 (DU-145 [2]) [µM] | IC50 (PC-3 [3]) [µM] | Structure (SMILES) | inhibition at 100 µM (DU-145 [6]) [%] | inhibition at 100 µM (PC-3 [7]) [%] | also measured |
| --- | --- | --- | --- | --- | --- | --- |
| 0.005 | 44 | 21 | N#Cc1ccc(Cn2cncc2CN2CCCN(C(=O)C34CC5CC(CC(C5)C3)C4)CC2)cc1 | – | – | Stability (Liver microsomes): 1%; Papp [4]: 28.8 ×10⁻⁶ cm/s; Activity (PC-3 [5]): Active |
| 0.024 | – | – | N#Cc1ccc(Cn2cncc2CN2CCCN(C(=O)C3CCCCC3)CC2)cc1 | 23 | 20 | – |
| 0.009 | 73 | 33 | N#Cc1ccc(Cn2cncc2CN2CCN(C(=O)c3ccccc3)CCC2c2ccccc2)cc1 (configuration not stated) | – | – | – |
| 0.021 | 44 | 38 | N#Cc1ccc(Cn2cncc2CN2CCN(C(=O)c3ccc(Cl)cc3Cl)CCC2c2ccccc2)cc1 (configuration not stated) | – | – | – |
| 0.018 | 48 | 77 | N#Cc1ccc(Cn2cncc2CN2CCN(C(=O)c3cccc4ccccc34)CCC2c2ccccc2)cc1 (configuration not stated) | – | – | – |
| 0.026 | 43 | 39 | N#Cc1ccc(Cn2cncc2CN2CCCN(C(=O)c3ccccc3-c3ccccc3)CC2)cc1 | – | – | – |
| 0.006 | 32 | 32 | N#Cc1ccc(Cn2cncc2CN2CCN(C(=O)C34CC5CC(CC(C5)C3)C4)CCC2c2ccccc2)cc1 (configuration not stated) | – | – | Activity (PC-3 [11]): Active; Activity (PC-3 [12]): Active; Stability (Liver microsomes): 3%; Papp [4]: 3.6 ×10⁻⁶ cm/s |
| 0.007 | 29 | 18 | N#Cc1ccc(Cn2cncc2CN2CCN(C(=O)C3CCCCC3)CCC2c2ccccc2)cc1 (configuration not stated) | – | – | Activity (PC-3 [13]): Active; Stability (Liver microsomes): 2%; Activity (PC-3 [14]): Active; Papp [4]: 25.1 ×10⁻⁶ cm/s |
| 0.015 | – | – | Cc1cccc(C(=O)N2CCCN(Cc3cncn3Cc3ccc(C#N)cc3)CC2)c1 | 34 | 0 | – |
| 0.017 | 42 | 41 | N#Cc1ccc(Cn2cncc2CN2CCC(c3ccccc3)N(C(=O)C34CC5CC(CC(C5)C3)C4)CC2)cc1 (configuration not stated) | – | – | – |
| 0.025 | 100 | 70 | N#Cc1ccc(Cn2cncc2CN2CCCN(C(=O)c3ccccc3Cl)CC2)cc1 | – | – | – |
| 0.017 | 35 | 50 | N#Cc1ccc(Cn2cncc2CN2CCN(C(=O)c3ccccc3-c3ccccc3)CCC2c2ccccc2)cc1 (configuration not stated) | – | – | – |
| 0.008 | – | – | N#Cc1ccc(Cn2cncc2CN2CCCN(C(=O)c3ccccc3)CC2)cc1 | 24 | 22 | – |
